Columns and labels:
[1] = test system: HL-60; experiment: Inhibitory concentration against HL-60 human promyelocytic leukemia cell lines; inactive until a maximum tested concentration of 200 uM; format: functional, cell-based
Method in brief: (§1)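 Cells in log phase plated with a range of drug concentrations (B16 5×10^3 cells/well; P388, L1210, LLC 10^4 cells/well; HL-60, K562, LoVo 2.5×10^5 cells/well). Growth read by modified MTT after 72 h drug contact at 37 °C. IC50 taken as the concentration reducing optical absorption by 50%, from Chou regression analysis. Maximum concentration tested 200 μM.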

[2] = test system: K562; experiment: Formation of NAD analogue by compound at 50 uM concentration against human myelogenous leukemia K562; format: functional
Method in brief: (§2)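 K562 cells (1×10^7/10 mL) were labeled with 185 nM [2,8-3H]adenosine for 1 h at 37 °C, then given saline or analogue for 2 h. Cells were pelleted, washed with PBS and extracted in cold 10% trichloroacetic acid. Extracts were neutralized with 0.5 M tri-n-octylamine in freon and run on SAX HPLC with ammonium phosphate buffer. Results are pmol NAD analogue per 10^9 cells.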

[3] = test system: K562; experiment: Inhibitory concentration determined against K562 human myelogenous leukemia cell lines; inactive until a maximum tested concentration of 200 uM; format: functional, cell-based; method in brief: as §1
[4] = test system: B16; experiment: Inhibitory concentration against B16 melanoma cell lines; Inactive until a maximum tested concentration of 200 uM; format: functional, cell-based, Mus musculus; method in brief: as §1
[5] = test system: LoVo; experiment: Inhibitory concentration against LoVo human colon adenocarcinoma cell lines; Inactive until a maximum tested concentration of 200 uM; format: functional, cell-based; method in brief: as §1
[6] = test system: K562; experiment: Formation of NAD analogue by compound at 100 uM concentration against human myelogenous leukemia K562; format: functional; method in brief: as §2
[7] = test system: L1210; experiment: Inhibitory concentration against L1210 murine lymphocytic leukemia cell lines; inactive until a maximum tested concentration of 200 uM; format: functional, cell-based, Mus musculus; method in brief: as §1
[8] = test system: Lewis lung carcinoma cell line; experiment: Inhibitory concentration against LLC Lewis lung carcinoma cell lines; Inactive until a maximum tested concentration of 200 uM; format: functional, cell-based, Mus musculus; method in brief: as §1
[9] = test system: P388; experiment: Inhibitory concentration against P388 murine lymphocytic leukemia cell lines; Inactive until a maximum tested concentration of 200 uM; format: functional, cell-based, Mus musculus; method in brief: as §1

IC50 [1]: Not Active | IC50 [3]: Not Active | IC50 [4]: Not Active | IC50 [5]: Not Active | IC50 [7]: Not Active | IC50 [8]: Not Active | IC50 [9]: Not Active
SMILES: NC(=O)c1coc([C@@H]2O[C@H](CO)[C@@H](O)[C@H]2O)c1
Formation [2]: 49.4 pmol/10^9 cells | Formation [6]: 124 pmol/10^9 cells
